Test results reported in ChEMBL document CHEMBL4811272, “A new sulfated triterpene glycoside from the sea cucumber Colochirus quadrangularis, and evaluation of its antifungal, antitumor and immunomodulatory activities” (Bioorg Med Chem, 2021).
pIC50: −log10 of the molar value. Activity calls are given as the source filed them. The rule behind the calls is not given here.

How the values were obtained:
Mus musculus [1] = experiment: Immunomodulatory activity in cyclophosphamide-immunosuppressed KM mouse assessed as improved in phagocytosis function in at 50 to 500 mg/kg, IG once daily measured after 14 days; format: functional, organism-based; details: dose 50-500 mg/kg, time 14.0 day
Procedure, shortened: (§1)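 KM mice dosed intragastrically once daily for 14 days at 5, 50 or 500 mg/kg; vehicle 0.5% CMC-Na. CTX 50 mg/kg i.p. on days 7, 9 and 11. 1 h after the last dose, 25% Indian ink given i.v. at 0.1 mL/10 g. Blood (20 µL) taken at 2 and 10 min, lysed in 2 mL water, OD 680 nm read. K and α calculated with body, liver and spleen weights. n = 8.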

CCRF S-180 [2] = experiment: Antitumor activity against mouse S-180 cells implanted in KM mouse assessed as tumor growth inhibition at 0.5 mg/kg, IG administered everyday for 7 days relative to control; format: functional; details: CCRF S-180, po, 168 h, time 7 day, read-out: TGI
Procedure, shortened: (§2)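 S-180 or H22 cells, about 2.5 × 10⁶ per mouse, injected s.c. in the right axilla of wild-type KM mice. Randomized after 24 h and dosed intragastrically for 7 days; sacrificed 24 h after the last dose. TGI = (W_C − W_T)/W_C × 100% from average tumor weight. n = 8; one-way ANOVA vs vehicle.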

HCT-116 [3] = experiment: Induction of apoptosis in human HCT-116 cells assessed as apoptotic nuclei cells measured upto 2 times of IC50 concentration for 24 hrs by Hoechst staining method; format: functional, cell-based
Procedure, shortened: (§3)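 HCT-116 cells treated with vehicle or three compound concentrations, then stained with Hoechst 33258. Nuclei examined by inverted fluorescence microscopy at ×400 in five random fields. Apoptotic cells expressed as % of cells counted. n = 3; ANOVA vs vehicle.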

HCT-116 [4] = experiment: Induction of apoptosis in human HCT-116 cells assessed as apoptosis associated morphological changes measured upto 2 times of IC50 concentration for 24 hrs by Hoechst staining method; format: functional, cell-based; procedure, shortened: as §3
Mus musculus [5] = experiment: Immunomodulatory activity in cyclophosphamide-immunosuppressed KM mouse assessed as increase in carbon particle clearance index in at 50 to 500 mg/kg, IG once daily measured after 14 days; format: functional, organism-based; details: dose 50-500 mg/kg, time 14.0 day; procedure, shortened: as §1
HCT-116 [6] = experiment: Induction of apoptosis in human HCT-116 cells assessed as increase in late apoptotic cells measured upto 2 times of IC50 concentration by annexin V staining based flow cytometry analysis; format: functional, cell-based
Procedure, shortened: (§4)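 HCT-116 cells treated with vehicle or three compound concentrations, collected, and stained with Annexin V-FITC and propidium iodide in the dark at 4 °C. Flow cytometry quadrants: Q4 live, Q3 early apoptotic, Q2 late apoptotic, Q1 necrotic. n = 3; ANOVA vs vehicle.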

CCRF S-180 [7] = experiment: Antitumor activity against mouse S-180 cells implanted in KM mouse assessed as tumor growth inhibition at 5 mg/kg, IG administered everyday for 7 days relative to control; format: functional; details: CCRF S-180, po, 168 h, time 7 day, read-out: TGI; procedure, shortened: as §2
HCT-116 [8] = experiment: Induction of apoptosis in human HCT-116 cells assessed as decrease in viable cells measured upto 2 times of IC50 concentration by annexin V staining based flow cytometry analysis; format: functional, cell-based; procedure, shortened: as §4
Bel-7402 [9] = experiment: Antitumor activity against human Bel-7402 cells implanted in BALB/c-nu mouse assessed as T/C ratio at 50 mg/kg, IG administered everyday for 7 days relative to control; format: functional; details: time 7 day
HMEC-1 = experiment: Antimigratory activity against human HMEC-1 cells assessed as inhibition of cell migration by transwell assay; format: functional, cell-based
Procedure, shortened: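 HMEC-1 endothelial cells seeded and exposed to compound. Proliferation read by SRB and migration by Transwell. IC50 calculated from three independent experiments.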

Pyricularia oryzae = experiment: Antifungal activity against Pyricularia oryzae P-2B by measuring minimum morphological deformation concentration; format: functional; details: read-out: MEC
H22 = experiment: Antitumor activity against mouse H22 cells implanted in KM mouse assessed as tumor growth inhibition at 5 mg/kg, IG administered everyday for 7 days relative to control; format: functional; details: H22, po, 168 h, time 7 day, read-out: TGI; procedure, shortened: as §2
A549 = experiment: Cytotoxicity against human A549 cells assessed as reduction in cell viability by sulforhodamine B assay; format: functional, cell-based
Procedure, shortened: (§5)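 Cells were kept in RPMI-1640 with 10% FBS, 2 mM L-glutamine, 50 μM β-mercaptoethanol and penicillin/streptomycin, at 37 °C in 5% CO2. SRB assay used 100, 10, 1, 0.1 and 0.01 μM, each in triplicate. Percent inhibition was calculated against solvent control OD. IC50 came from Logit curve fitting and is the mean of three independent experiments.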

[10] = Inhibition of angiogenesis in human HMEC-1 cells assessed as tube formation by matrigel-based assay; format: functional, cell-based
Procedure, shortened: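 HMEC-1 cells seeded onto solidified Matrigel and exposed to compound, then cultured. Total tube length measured and used to calculate IC50. Three independent experiments.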

Bel-7402 [11] = experiment: Antitumor activity against human Bel-7402 cells implanted in BALB/c-nu mouse assessed as T/C ratio at 500 mg/kg, IG administered everyday for 7 days relative to control; format: functional; details: time 7 day
[12] = target: Vascular endothelial growth factor receptor 2 (Mus musculus, UniProt P35918); experiment: Inhibition of VEGFR2 in mouse NIH/3T3 cells assessed as reduction of VEGF-stimulated phosphorylation; format: cell-based
Vascular endothelial growth factor receptor 2, sequence (P35918 whole entry): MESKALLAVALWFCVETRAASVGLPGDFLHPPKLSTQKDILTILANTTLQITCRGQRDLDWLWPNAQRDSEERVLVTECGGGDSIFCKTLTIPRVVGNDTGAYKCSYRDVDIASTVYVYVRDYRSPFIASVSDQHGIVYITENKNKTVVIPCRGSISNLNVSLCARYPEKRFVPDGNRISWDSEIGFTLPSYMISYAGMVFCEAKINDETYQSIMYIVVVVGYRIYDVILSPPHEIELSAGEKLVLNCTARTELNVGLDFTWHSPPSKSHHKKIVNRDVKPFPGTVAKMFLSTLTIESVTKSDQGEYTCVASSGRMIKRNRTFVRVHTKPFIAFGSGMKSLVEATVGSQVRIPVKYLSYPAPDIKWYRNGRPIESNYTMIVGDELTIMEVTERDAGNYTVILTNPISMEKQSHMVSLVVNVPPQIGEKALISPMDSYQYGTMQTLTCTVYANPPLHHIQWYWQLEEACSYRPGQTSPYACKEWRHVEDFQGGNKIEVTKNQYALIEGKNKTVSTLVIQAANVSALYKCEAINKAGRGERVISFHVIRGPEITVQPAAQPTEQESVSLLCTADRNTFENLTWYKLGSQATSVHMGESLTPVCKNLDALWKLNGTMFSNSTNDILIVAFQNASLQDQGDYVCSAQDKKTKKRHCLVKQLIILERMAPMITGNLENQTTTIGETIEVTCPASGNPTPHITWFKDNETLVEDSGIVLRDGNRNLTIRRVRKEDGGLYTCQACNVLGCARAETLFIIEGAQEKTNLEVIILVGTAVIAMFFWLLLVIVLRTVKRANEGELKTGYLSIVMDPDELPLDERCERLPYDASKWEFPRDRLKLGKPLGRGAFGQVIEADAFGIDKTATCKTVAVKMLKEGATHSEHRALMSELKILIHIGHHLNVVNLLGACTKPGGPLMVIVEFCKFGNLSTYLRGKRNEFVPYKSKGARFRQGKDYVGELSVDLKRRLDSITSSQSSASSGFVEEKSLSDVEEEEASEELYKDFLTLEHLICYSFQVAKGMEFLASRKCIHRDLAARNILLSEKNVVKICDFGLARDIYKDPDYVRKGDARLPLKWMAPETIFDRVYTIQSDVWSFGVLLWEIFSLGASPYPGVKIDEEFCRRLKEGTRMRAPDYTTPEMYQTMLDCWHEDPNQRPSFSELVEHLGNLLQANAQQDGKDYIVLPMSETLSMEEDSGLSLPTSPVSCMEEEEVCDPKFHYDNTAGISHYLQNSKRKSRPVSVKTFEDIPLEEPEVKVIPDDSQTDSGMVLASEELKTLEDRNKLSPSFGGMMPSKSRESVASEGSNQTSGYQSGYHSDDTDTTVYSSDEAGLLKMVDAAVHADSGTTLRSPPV
Procedure, shortened: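 NIH/3T3 fibroblasts transfected to overexpress VEGFR-2 or PDGFR-β, starved 24 h, then given compound. Stimulation: VEGF 500 ng/mL for VEGFR-2 cells, PDGF-BB 150 ng/mL for PDGFR-β cells. Cells fixed in 4% paraformaldehyde and probed with PY-99 anti-phosphotyrosine, secondary IgG and HRP-avidin. OD 405 nm read after ABTS; IC50 from three independent experiments.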

[13] = Cytotoxicity against human HO-8910 cells assessed as reduction in cell viability by sulforhodamine B assay; format: functional, cell-based; procedure, shortened: as §5
HCT-116 [14] = experiment: Induction of apoptosis in human HCT-116 cells assessed as increase in necrotic cells measured upto 2 times of IC50 concentration by annexin V staining based flow cytometry analysis; format: functional, cell-based; procedure, shortened: as §4
Bel-7402 [15] = experiment: Antitumor activity against human Bel-7402 cells implanted in BALB/c-nu mouse assessed as tumor growth inhibition at 50 mg/kg, IG administered everyday for 7 days relative to control; format: functional; details: Bel-7402, po, 168 h, time 7 day, read-out: TGI
Mus musculus [16] = experiment: Immunomodulatory activity in cyclophosphamide-immunosuppressed KM mouse assessed as improved spleen index in at 50 to 500 mg/kg, IG once daily measured after 14 days; format: functional, organism-based; details: dose 50-500 mg/kg, time 14.0 day
Procedure, shortened: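 KM mice dosed intragastrically at 5, 50 or 500 mg/kg; vehicle 0.5% CMC-Na. After five doses, immunized i.p. with 0.2 mL 20% rabbit erythrocytes, and dosing continued for 8 days. CTX 30 mg/kg i.p. on days 2, 4 and 6 after immunization. 1 h after the last dose, spleen and thymus weighed; index in g/kg. n = 8.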

Bel-7402 [17] = experiment: Antitumor activity against human Bel-7402 cells implanted in BALB/c-nu mouse assessed as tumor growth inhibition at 500 mg/kg, IG administered everyday for 7 days relative to control; format: functional; details: Bel-7402, po, 168 h, time 7 day, read-out: TGI
MKN-28 = experiment: Cytotoxicity against human MKN-28 cells assessed as reduction in cell viability by sulforhodamine B assay; format: functional, cell-based; procedure, shortened: as §5
HCT-116 [18] = experiment: Induction of apoptosis in human HCT-116 cells assessed as increase in early apoptotic cells measured upto 2 times of IC50 concentration by annexin V staining based flow cytometry analysis; format: functional, cell-based; procedure, shortened: as §4

In the case of C=C(C)CCC[C@]1(C)OC(=O)[C@]23CC[C@@H]4C(=CCC5C(C)(C)[C@@H](O[C@@H]6OC[C@@H](OS(=O)(=O)[O-])[C@H](O)[C@H]6O[C@@H]6O[C@H](C)[C@@H](O[C@@H]7OC[C@@H](O)[C@H](O[C@@H]8O[C@H](CO)[C@@H](O)[C@H](OC)[C@H]8O)[C@H]7O)[C@H](O)[C@H]6O)CC[C@@]54C)[C@]2(C)C[C@H](OC(C)=O)[C@@H]31.[Na+] (stereo partly drawn), the Activity (Mus musculus [1]) was “Active”, the inhibition in vivo at 0.5 mg/kg (CCRF S-180 [2]) was 21.6% and the Activity (HCT-116 [3]) was “Active”. The Activity (HCT-116 [4]) was “Active”, the Activity (Mus musculus [5]) was “Active” and the Activity (HCT-116 [6]) was “Active”. For the same compound, the inhibition in vivo at 5 mg/kg (CCRF S-180 [7]) was 44.2%, the Activity (HCT-116 [8]) was “inactive” and the T/C (Bel-7402 [9]) was 42.2%. For the same compound, the pIC50 (HMEC-1) was 7.30, the minimal effective concentration (Pyricularia oryzae) was no more than 16 µg/mL and the inhibition in vivo at 5 mg/kg (H22) was 40.1%. For the same compound, the pIC50 (A549) was 5.90, the pIC50 [10] was 7.22 and the T/C (Bel-7402 [11]) was 32%. For the same compound, the pIC50 [12] was 5.66, the pIC50 [13] was 5.71 and the Activity (HCT-116 [14]) was “Active”. For the same compound, the inhibition in vivo at 50 mg/kg (Bel-7402 [15]) was 58.2%, the Activity (Mus musculus [16]) was “Active” and the inhibition in vivo at 500 mg/kg (Bel-7402 [17]) was 58.6%. The pIC50 (MKN-28) was 5.74 and the Activity (HCT-116 [18]) was “Active”.
